Reference: ChEMBL document CHEMBL3526119, “Effect of the CYP2C8 genotype on the pharmacokinetics and pharmacodynamics of repaglinide” (Drug Metab Dispos, 2011)

What was measured:
Format in all cases: ADME, organism-based
Conditions in all cases: in vivo
[1] = Drug excretion in healthy white human urine with CYP2C8*3/*3 genotype at 2 mg, po up to 24 hrs
How it was run: (§1)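 Urine was collected before a single 2 mg oral dose and over 0–4, 4–8, 8–12, 12–16 and 16–24 h. Metabolites M1 and M4 were measured by LC-MS/MS. With no reference standards, amounts were expressed in arbitrary units as the peak area ratio to diclofenac internal standard. Ae0-24h is the sum of amounts over the collection periods.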

Homo sapiens [2] = test: Drug excretion in healthy white human with SLCO1B1 521TC/CYP2C8*1/*1 combined genotype treated with 2 mg, po repaglinide; how it was run: as §1
Homo sapiens [3] = test: Drug excretion in healthy white human with SLCO1B1 521TT/CYP2C8*3/*3 combined genotype treated with 2 mg, po repaglinide; how it was run: as §1
Homo sapiens [4] = test: Drug excretion in healthy white human with SLCO1B1 521TC/CYP2C8*3/*3 combined genotype treated with 2 mg, po repaglinide; how it was run: as §1
Homo sapiens [5] = test: Drug excretion in healthy white human with SLCO1B1 521TT/CYP2C8*1/*3 combined genotype treated with 2 mg, po repaglinide; how it was run: as §1
Homo sapiens [6] = test: Drug excretion in healthy white human with SLCO1B1 521CC/CYP2C8*3/*3 combined genotype treated with 2 mg, po repaglinide; how it was run: as §1
[7] = Drug excretion in healthy white human urine with CYP2C8*1/*1 genotype at 2 mg, po up to 24 hrs; how it was run: as §1
Homo sapiens [8] = test: Drug excretion in healthy white human with SLCO1B1 521CC/CYP2C8*1/*3 combined genotype treated with 2 mg, po repaglinide; how it was run: as §1
Homo sapiens [9] = test: Drug excretion in healthy white human with SLCO1B1 521TC/CYP2C8*1/*3 combined genotype treated with 2 mg, po repaglinide; how it was run: as §1
Homo sapiens [10] = test: Drug excretion in healthy white human urine at 2 mg, po up to 24 hrs; how it was run: as §1
[11] = Drug excretion in healthy white human urine with CYP2C8*1/*3 genotype at 2 mg, po up to 24 hrs; how it was run: as §1
Homo sapiens [12] = test: Drug excretion in healthy white human with SLCO1B1 521TT/CYP2C8*1/*1 combined genotype treated with 2 mg, po repaglinide; how it was run: as §1

| SMILES | Ae [1] | Ae (Homo sapiens [2]) | Ae (Homo sapiens [3]) | Ae (Homo sapiens [4]) | Ae (Homo sapiens [5]) | Ae (Homo sapiens [6]) | Ae [7] | Ae (Homo sapiens [8]) | Ae (Homo sapiens [9]) | Ae (Homo sapiens [10]) | Ae [11] | Ae (Homo sapiens [12]) |
| --- | --- | --- | --- | --- | --- | --- | --- | --- | --- | --- | --- | --- |
| CCOc1cc(CC(=O)N[C@@H](CC(C)C)c2ccccc2N2CCCC(O)C2)ccc1C(=O)O (some centres undefined) | 336.7 a.u. | 191.7 a.u. | 79.4 a.u. | 471.7 a.u. | 226.4 a.u. | 268.6 a.u. | 184.2 a.u. | 155.1 a.u. | 197.8 a.u. | 217.8 a.u. | 212.4 a.u. | 181.7 a.u. |
| CCOc1cc(CC(=O)N[C@@H](CC(C)C)c2ccccc2N)ccc1C(=O)O | 53.3 a.u. | 39.9 a.u. | 53.1 a.u. | 52.8 a.u. | 47.5 a.u. | 29.1 a.u. | 52.8 a.u. | 41.4 a.u. | 33.3 a.u. | 48.3 a.u. | 42.6 a.u. | 57 a.u. |
